Data: ChEMBL document CHEMBL1150261, “Ring size in octreotide amide modulates differently agonist versus antagonist binding affinity and selectivity” (J Med Chem, 2008)
pIC50: −log10 of the molar value. Active and inactive are the calls of the source. The rule behind the calls is not given here.

Legend:
[1] = molecular target: Somatostatin receptor type 1 (Homo sapiens, UniProt P30872); assay: Displacement of [125I]-[Leu8, DTrp22, Tyr25]SRIF28 from human sst1 receptor expressed in CHOK1 cells by autoradiography; format: cell-based, CHO-K1
[2] = molecular target: Somatostatin receptor type 5 (Homo sapiens, UniProt P35346); assay: Displacement of [125I]-[Leu8, DTrp22, Tyr25]SRIF28 from human sst5 receptor expressed in CHOK1 cells by autoradiography; format: cell-based, CHO-K1
[3] = molecular target: Somatostatin receptor type 3 (Homo sapiens, UniProt P32745); assay: Displacement of [125I]-[Leu8, DTrp22, Tyr25]SRIF28 from human sst3 receptor expressed in chinese hamster CCL39 cells by autoradiography; format: cell-based
[4] = molecular target: T1, Somatostatin receptor type 2 (Homo sapiens, UniProt P30874); assay: Displacement of [125I]-[Leu8, DTrp22, Tyr25]SRIF28 from human sst2 receptor expressed in chinese hamster CCL39 cells by autoradiography; format: cell-based
[5] = molecular target: Somatostatin receptor type 4 (Homo sapiens, UniProt P31391); assay: Displacement of [125I]-[Leu8, DTrp22, Tyr25]SRIF28 from human sst4 receptor expressed in chinese hamster CCL39 cells by autoradiography; format: cell-based
[6] = molecular target: T1, Somatostatin receptor type 2; assay: Agonist activity at T7-tagged human sst2 receptor expressed in HEK293 cells at 100 to 10000 nM; format: functional, cell-based
In short: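 Immunofluorescence microscopy internalization in HEK-sst2 cells. Agonist mode: peptides at 100 nM to 10,000 nM. Antagonist mode: 100 nM [Tyr3]-octreotide with 100-fold excess of peptide. Treatment 30 min at 37 °C, 5% CO2 in growth medium, then staining with polyclonal sst2-specific R2-88 antibody; n ≥ 2.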

Chain of Somatostatin receptor type 3 (P32745 whole entry): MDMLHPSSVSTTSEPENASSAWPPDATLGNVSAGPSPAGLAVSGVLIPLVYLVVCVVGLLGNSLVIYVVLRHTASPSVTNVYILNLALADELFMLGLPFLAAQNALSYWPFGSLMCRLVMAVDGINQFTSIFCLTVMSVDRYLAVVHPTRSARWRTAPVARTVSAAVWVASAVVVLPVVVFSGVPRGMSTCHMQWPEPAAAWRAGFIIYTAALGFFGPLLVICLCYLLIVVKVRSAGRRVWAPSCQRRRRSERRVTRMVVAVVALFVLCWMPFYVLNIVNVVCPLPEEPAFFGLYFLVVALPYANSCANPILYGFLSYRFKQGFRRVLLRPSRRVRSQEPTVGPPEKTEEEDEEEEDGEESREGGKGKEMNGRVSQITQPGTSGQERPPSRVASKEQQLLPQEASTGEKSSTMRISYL
Chain of Somatostatin receptor type 5 (P35346 whole entry): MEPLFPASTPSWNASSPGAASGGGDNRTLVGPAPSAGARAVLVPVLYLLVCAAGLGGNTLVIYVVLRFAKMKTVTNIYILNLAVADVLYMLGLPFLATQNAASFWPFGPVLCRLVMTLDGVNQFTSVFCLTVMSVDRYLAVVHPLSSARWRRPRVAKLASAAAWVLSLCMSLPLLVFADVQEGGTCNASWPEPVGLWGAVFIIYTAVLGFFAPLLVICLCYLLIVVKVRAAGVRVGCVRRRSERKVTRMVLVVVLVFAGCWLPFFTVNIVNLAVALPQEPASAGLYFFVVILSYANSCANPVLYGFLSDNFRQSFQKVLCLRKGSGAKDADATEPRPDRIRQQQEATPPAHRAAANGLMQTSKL
Chain of Somatostatin receptor type 1 (P30872 whole entry): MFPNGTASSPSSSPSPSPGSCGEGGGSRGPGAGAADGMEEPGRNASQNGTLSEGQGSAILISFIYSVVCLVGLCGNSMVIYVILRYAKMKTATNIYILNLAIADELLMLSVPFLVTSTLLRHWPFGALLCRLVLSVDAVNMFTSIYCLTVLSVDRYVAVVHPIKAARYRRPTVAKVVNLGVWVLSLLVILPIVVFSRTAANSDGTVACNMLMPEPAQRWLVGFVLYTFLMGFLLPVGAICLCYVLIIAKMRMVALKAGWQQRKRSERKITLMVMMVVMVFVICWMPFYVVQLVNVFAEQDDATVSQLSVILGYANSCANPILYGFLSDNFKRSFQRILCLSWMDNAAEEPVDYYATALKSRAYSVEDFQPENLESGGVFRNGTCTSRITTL
T1 sequence (P30874 whole entry): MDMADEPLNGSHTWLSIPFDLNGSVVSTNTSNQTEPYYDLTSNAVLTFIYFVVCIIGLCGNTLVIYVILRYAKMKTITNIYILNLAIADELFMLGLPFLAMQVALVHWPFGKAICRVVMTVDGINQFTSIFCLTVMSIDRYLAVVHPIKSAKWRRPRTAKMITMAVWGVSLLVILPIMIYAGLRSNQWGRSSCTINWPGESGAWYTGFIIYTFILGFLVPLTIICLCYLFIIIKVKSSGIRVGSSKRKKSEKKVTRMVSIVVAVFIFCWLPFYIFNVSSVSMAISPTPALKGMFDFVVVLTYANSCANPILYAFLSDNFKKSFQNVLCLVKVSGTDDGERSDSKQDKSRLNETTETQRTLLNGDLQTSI
Chain of Somatostatin receptor type 4 (P31391 whole entry): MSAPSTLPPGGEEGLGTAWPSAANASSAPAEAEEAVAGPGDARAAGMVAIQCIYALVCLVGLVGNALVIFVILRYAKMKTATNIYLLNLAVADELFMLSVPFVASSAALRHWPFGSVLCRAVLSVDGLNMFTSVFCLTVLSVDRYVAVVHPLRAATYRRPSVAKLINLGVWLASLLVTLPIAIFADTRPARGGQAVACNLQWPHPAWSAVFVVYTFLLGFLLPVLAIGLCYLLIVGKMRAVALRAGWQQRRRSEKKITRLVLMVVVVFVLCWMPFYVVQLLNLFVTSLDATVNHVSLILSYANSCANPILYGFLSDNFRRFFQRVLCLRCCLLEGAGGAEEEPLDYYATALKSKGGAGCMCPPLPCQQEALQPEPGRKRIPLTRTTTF

pIC50 [1]	pIC50 [2]	pIC50 [3]	pIC50 [4]	pIC50 [5]	Activity [6]	Structure (SMILES)
6.12	6.70	6.44	6.57	6.76		C[C@@H](O)[C@@H]1NC(=O)[C@H](CCCCN)NC(=O)[C@@H](Cc2c[nH]c3ccccc23)NC(=O)[C@H](Cc2ccc(O)cc2)NC(=O)[C@H](NC(=O)[C@@H](N)Cc2ccc(Cl)cc2)CCSSCC[C@@H](C(=O)N[C@@H](Cc2ccc3ccccc3c2)C(N)=O)NC1=O
< 6.00	6.96	6.34	8.31	6.94		C[C@@H](O)[C@H](NC(=O)[C@@H]1CCSSCC[C@H](NC(=O)[C@H](N)Cc2ccccc2)C(=O)N[C@@H](Cc2ccccc2)C(=O)N[C@H](Cc2c[nH]c3ccccc23)C(=O)N[C@@H](CCCCN)C(=O)N[C@@H]([C@@H](C)O)C(=O)N1)C(N)=O
< 6.00		7.41	8.72	< 6.00	Active	C[C@@H](O)[C@H](NC(=O)[C@@H]1CSSC[C@H](NC(=O)[C@H](N)Cc2ccccc2)C(=O)N[C@@H](Cc2ccccc2)C(=O)N[C@H](Cc2c[nH]c3ccccc23)C(=O)N[C@@H](CCCCN)C(=O)N[C@@H]([C@@H](C)O)C(=O)N1)C(N)=O
< 6.00	< 6.00	< 6.00	6.47	6.67		C[C@@H](O)[C@H](NC(=O)[C@@H]1NC(=O)[C@H]([C@@H](C)O)NC(=O)[C@H](CCCCN)NC(=O)[C@@H](Cc2c[nH]c3ccccc23)NC(=O)[C@H](Cc2ccccc2)NC(=O)[C@H](NC(=O)[C@H](N)Cc2ccccc2)SS1)C(N)=O
					Active	C[C@@H](O)[C@H](NC(=O)[C@H]1CCSSCC[C@@H](NC(=O)[C@H](N)Cc2ccccc2)C(=O)N[C@@H](Cc2ccccc2)C(=O)N[C@H](Cc2c[nH]c3ccccc23)C(=O)N[C@@H](CCCCN)C(=O)N[C@@H]([C@@H](C)O)C(=O)N1)C(N)=O
